Screening results: PubChem BioAssay, several laboratories
A selection: hits, their analogues and other compounds. The true share with any hit is near 8.2%.
RORa activator: activators of human nuclear receptor RORA; P35398; hit rate 1.5% among 65,000; CHO-K1 Gal4-RORA LBD luciferase reporter, luminescence; percent increase over mock-subtracted basal signal; activation, % at 10 µM; AID 560;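 active = activation above the mean of all tested compounds plus 3 SD, cut at about 49% in these data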;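 also: 0% = DMSO-treated RORA cells and 100% = added signal equal to DMSO minus mock-transfected cells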
D1 mod: allosteric modulators of human D1 dopamine receptor | HEK293 D1, CRE-luciferase, dopamine EC30 potentiation; actives deviate in either direction | hit rate 5.9% among 58,000 | B-score at 10 µM | P21728;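 active = luminescence count or its row- and column-corrected plate score outside the 99.7% band of the plate's sample wells, on either side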
HePTP inhibitor: blocks human HePTP tyrosine phosphatase; inhibition, % at 20 µM; P35236; AID 521; hit rate 0.64% among 110,000; recombinant HePTP phosphatase activity, OD absorbance; in the data active = inhibition above about 50%; inconclusive = no clear call, values can overlap the other calls;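 also: plate controls were vehicle for no effect and reference inhibitor for full effect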
M1 antagonist: blocks the rat M1 muscarinic receptor response to acetylcholine; CHO-M1 cells, Fluo-4 calcium, ACh EC80 antagonist mode; stronger effect = lower value; hit rate 3.4% among 64,000; P08482; B-score at 10 µM;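 active = calcium fluorescence response, raw or row-and-column corrected B-score, differing from the plate sample mean either way at a set confidence level, mostly lower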
Target sequence (P08482 whole entry, looked up): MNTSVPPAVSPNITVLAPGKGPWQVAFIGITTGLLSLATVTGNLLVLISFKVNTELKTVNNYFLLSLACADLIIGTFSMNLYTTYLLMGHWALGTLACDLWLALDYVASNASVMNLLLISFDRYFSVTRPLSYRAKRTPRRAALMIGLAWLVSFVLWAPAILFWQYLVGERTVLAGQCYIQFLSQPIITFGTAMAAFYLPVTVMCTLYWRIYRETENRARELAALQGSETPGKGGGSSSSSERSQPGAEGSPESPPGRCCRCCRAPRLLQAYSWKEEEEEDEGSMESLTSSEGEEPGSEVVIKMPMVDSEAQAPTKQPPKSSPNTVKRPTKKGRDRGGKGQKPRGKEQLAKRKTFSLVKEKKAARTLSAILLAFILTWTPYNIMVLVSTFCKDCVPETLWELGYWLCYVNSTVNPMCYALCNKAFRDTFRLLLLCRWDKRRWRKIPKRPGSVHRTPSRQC
SF-1 act: activators of human nuclear receptor SF-1; Q13285; CHO-K1 Gal4-SF-1 LBD luciferase reporter; % increase over DMSO SF-1-specific signal; activation, % at 10 µM; hit rate 1.9% among 65,000;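 active = activation above the mean activation of all tested compounds plus 3 SD, cut at about 50% in these data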
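Compound – one dose, 10 µM compound, 1% DMSO · Test system – transient Gal4-SF-1 LBD reporter, CHO-K1 · Input – 4,000 cells in each well · Read-out basis – percent activation relative to DMSO median and mock-transfected background · Replicates – single measurement per compound · Technique – steady-glow luciferase luminescence, read after 15 min reagent incubation · Timing – 20 h compound treatment, 37 °C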
M1 ag: activates the M1 muscarinic receptor; CHO-M1 cells, Fluo-4 calcium fluorescence, agonist mode; stronger effect = higher value; B-score at 10 µM; hit rate 3% among 64,000;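 active = fluorescence rise, raw or as B-score row- and column-corrected plate score, outside the 99.7% band of its plate's samples, either direction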
M1 agonist conf: rat M1 muscarinic agonism, confirmation; fluorescence change (max-min) at 10 µM; shares compounds with M1 ag; CHO-M1 cells, Fluo-4 calcium fluorescence, agonist mode; actives lie on both sides; hit rate 19% among 1,700;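 active = fluorescence change differs from the solvent-only DMSO control mean at a set confidence level in both duplicate runs; inconclusive = differs from solvent-only control mean in just one of two runs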;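 also: an EC20 dose of acetylcholine follows compound addition during the same imaging run; raw fluorescence intensity difference in instrument units with no normalization to controls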
M4 ag counter: rat M4 muscarinic agonism, M1 counter-screen; shares compounds with M1 ag; CHO M4/Gqi5 cells, Fluo-4 calcium fluorescence, agonist mode; actives lie on both sides; fluorescence change (max-min) at 10 µM; hit rate 9% among 1,700; AID 1741;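 active = fluorescence change differing from the plate's solvent-only control wells at 99.7% confidence in both duplicates, whether higher or lower; inconclusive = differs from solvent controls in only one of two duplicates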
Active calls of the source: *; ? = inconclusive; . = not tested or not shown.

SMILES	RORa activator	D1 mod	HePTP inhibitor	M1 antagonist	SF-1 act	M1 ag	M1 agonist conf	M4 ag counter
COc1ccc(NC(=O)c2ccccc2NC(=O)c2ccco2)c(OC)c1	-11.6	-0.529	6.3	-0.42	-0.1	7.72*	?	-48.6
O=C(NCCc1cccc(Cl)c1)c1cccnc1	23.6	0.233	2.6	-4.36*	10.1	10.6*	-1.46	-20.6
CCOC(=O)C1CCCN(CCC(=O)Nc2ccc3c(c2)CCC3)C1 (stereo not given)	10.8	-0.17	-5.5	-3.62*	-10.9	15.5*	150*	-20.9
Cc1ccc(CSC2=NCCN2C(=O)c2ccco2)cc1	-10.6	0.736	9.0	0.00849	-2.6	1.34	.	.
Cn1c(=O)c2c(nc(SCCN3CCOCC3)n2Cc2ccccc2Cl)n(C)c1=O	9.8	-0.268	5.2	0.147	1.0	-0.782	.	.
Nc1c(C(=O)Nc2ccccc2)sc2nc(-c3ccco3)ccc12	21.2	-0.459	1.1	-0.558	22.8	2.81*	?	-56.8
Cc1ccc2c(c1)N(CC(=O)NCCc1c[nH]c3ccccc13)C(=O)CO2	-2.5	0.522	0.2	0.504	6.8	0.394	.	.
COc1ccc(CNCC(O)COCc2cccs2)cc1 (stereo not given)	-3.3	.	7.6	-1.5	-1.8	-0.864	.	.
COc1ccc(N=c2oc3c(OC)cccc3cc2C(=O)NCc2ccco2)cc1OC	11.9	-3.92*	10.9	0.315	30.8	14.8*	17.8	-1.75
COc1ccc(CC(C(=O)Nc2cc(C)ccc2C)/C(N)=N/O)cc1 (stereo not given)	-15.6	0.0304	3.5	-0.401	1.6	2.43*	?	-49.4
CCOC(=O)C1CCN(c2c(NCCN3CCCCC3C)c(=O)c2=O)CC1 (stereo not given)	9.4	0.328	1.0	-1.27	-3.3	-0.686	.	.
CCOC(=O)Cc1c[nH]c2ccccc12	-3.4	0.908	-9.0	0.987	-0.1	0.0637	.	.
O=C(Nc1ccc(S(=O)(=O)Nc2nccs2)cc1)C(Cl)(Cl)Cl	.	.	9.5	.	.	.	.	.
COC(=O)C1=C(C)NC2=C(C(=O)CCC2)C1c1cc2c(cc1Br)OCO2 (stereo not given)	.	.	3.7	.	.	.	.	.
C1=CC2CC1CC2CN1CCN(c2ccccc2)CC1 (stereo not given)	0.4	-4.58*	4.2	-1.45	-17.6	6.44*	?	-41.5
CNCCOc1cc(C)nc(-c2ccccc2)n1	.	.	7.5	.	.	.	.	.
O=C(NCCc1ccc(Cl)cc1)C1CCN(S(=O)(=O)N2CCCCC2)CC1	-21.1	-0.596	0.0	-0.632	-0.5	1.88*	?	-72.4
COc1cc(NC(=O)c2ccco2)c(OC)cc1NC(=O)c1cc(OC)c(OC)c(OC)c1	4.8	-2.26	2.3	-0.0677	-1.0	10.5*	-31.6*	-62.8
